According to ChEMBL document CHEMBL1795294, “Modulation of the activity of histone acetyltransferases by long chain alkylidenemalonates (LoCAMs)” (Bioorg Med Chem, 2011):
Blank lines part the entries; values can stand above or below the compound they belong to. Activity calls are given as the source filed them. The calls are words filed in the database; no cut-off is given here.

Tests used:
[1] = target: CREB-binding protein (Homo sapiens) (UniProt Q92793); assay: Inhibition of human recombinant KAT3A expressed in Escherichia coli BL21 using histone H4 peptide as substrate at 50 uM after 2 hrs relative to control
In short: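 Recombinant CBP fragment (aa 1098–1877) from E. coli BL21, affinity purified. Spotted on P81 paper in triplicate, washed with TCA/acetone, scintillation DPM compared with negative control, expressed as %.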

[2] = target: Histone acetyltransferase KAT2B (Homo sapiens) (UniProt Q92831); assay: Increase of human recombinant KAT2B acetylation activity using histone H4 peptide as substrate at 50 uM after 2 hrs
In short: (§1)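 Human PCAF (200 ng) in KAT buffer with 10 µg histone H4 peptide (aa 2–24), 20 µM acetyl-CoA with 0.5 µCi/mL [3H]-acetyl-CoA, and compound at 50 µM final, 2 h at 37 °C. Spotted on P81 paper in triplicate, washed with TCA then acetone, scintillation counted. Activity given as % of untreated control (100%).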

MCF7 [3] = assay: Inhibition of histone acetyltransferase in human MCF7 cells assessed as increase of alpha-tubulin acetylation level after 15 mins by Western blotting; assay type: cell-based
U-937 [4] = assay: Cell cycle arrest in human U937 cells assessed as accumulation at S phase at 25 uM after 30 hrs using propidium iodide staining by flow cytometry; assay type: functional, cell-based
In short: (§2)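 U937 cells kept at 200,000 cells/mL, 37 °C, 5% CO2, treated 30 h at 50 or 25 µM. Phase distribution by flow cytometry. Three independent experiments, mean ± SD.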

U-937 [5] = assay: Induction of apoptosis in human U937 cells at 25 uM after 30 hrs using annexin V/propidium iodide double-staining by FACS analysis; assay type: functional, cell-based
In short: (§3)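 U937 cells at 200,000 cells/mL, 37 °C, 5% CO2, exposed 30 h at 50 or 25 µM. Dose–response runs used 5–200 µM, with IC50 taken as the concentration giving 50% apoptosis. Annexin V/propidium iodide double staining, apoptotic subpopulations counted by FACS. Three independent experiments, mean ± SD.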

U-937 [6] = assay: Induction of granulocytic differentiation in human U937 after […] using propidium iodide staining by FACS analysis; assay type: functional, cell-based
U-937 [7] = assay: Inhibition of histone acetyltransferase in human U937 cells assessed as increase of histone H3 acetylation level at 50 uM after 15 mins by Western blotting; assay type: cell-based
In short: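 U937 cells treated at 50 µM. Histones prepared by Triton extraction buffer lysis, then overnight 0.2 M HCl extraction at 4 °C, Bradford quantitation. Immunoblot with pan-acetyl-H3 antibody (1:1000), Ponceau Red staining as loading check.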

[8] = target: Histone deacetylase (Homo sapiens) (UniProt Q13547+O15379+Q9UBN7+Q92769+Q9UQL6+Q8WUI4+Q9BY41+Q96DB2+P56524+Q9UKV0+Q969S8); assay: Inhibition of HDAC in human U937 cells at 50 uM after 15 mins by Western blotting; assay type: cell-based; conditions: U-937
U-937 [9] = assay: Cell cycle arrest in human U937 cells assessed as accumulation at S phase at 50 uM after 30 hrs using propidium iodide staining by flow cytometry; assay type: functional, cell-based; in short: as §2
U-937 [10] = assay: Induction of apoptosis in human U937 cells at 50 uM after 30 hrs using annexin V/propidium iodide double-staining by FACS analysis; assay type: functional; in short: as §3
U-937 [11] = assay: Induction of apoptosis in human U937 cells after 30 hrs using annexin V/propidium iodide double-staining by FACS analysis; assay type: functional, cell-based; conditions: U-937, 30 h; in short: as §3
U-937 [12] = assay: Inhibition of histone acetyltransferase in human U937 cells assessed as increase of acetylation of histone H3 at K9 at 50 uM after 24 hrs by Western blotting; assay type: cell-based
In short: (§4)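 U937 cells treated 24 h at 50 µM. Acid-extracted histones (Triton buffer lysis, then 0.2 M HCl overnight at 4 °C) immunoblotted with site-specific antibodies (H3K9/K14/K18/K56ac, H4K5/K8/K16ac, pan-acetyl H4; 1:1000). Loading checked by Ponceau Red staining, or by histone H1 for pan-acetyl H4.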

U-937 [13] = assay: Inhibition of histone acetyltransferase in human U937 cells assessed as increase of acetylation of histone H3 at K18 at 50 uM after 24 hrs by Western blotting; assay type: cell-based; in short: as §4
U-937 [14] = assay: Inhibition of histone acetyltransferase in human U937 cells assessed as increase of pan-acetylated histone H4 level at 50 uM after 24 hrs by Western blotting; assay type: cell-based; in short: as §4
U-937 [15] = assay: Inhibition of histone acetyltransferase in human U937 cells assessed as increase of acetylation of histone H3 at K14 at 50 uM after 24 hrs by Western blotting; assay type: cell-based; in short: as §4
U-937 [16] = assay: Inhibition of histone acetyltransferase in human U937 cells assessed as increase of acetylation of histone H3 at K56 at 50 uM after 24 hrs by Western blotting; assay type: cell-based; in short: as §4
U-937 [17] = assay: Inhibition of histone acetyltransferase in human U937 cells assessed as increase of acetylation of histone H4 at K5 at 50 uM after 24 hrs by Western blotting; assay type: cell-based; in short: as §4
U-937 [18] = assay: Inhibition of histone acetyltransferase in human U937 cells assessed as increase of acetylation of histone H4 at K8 at 50 uM after 24 hrs by Western blotting; assay type: cell-based; in short: as §4
U-937 [19] = assay: Inhibition of histone acetyltransferase in human U937 cells assessed as increase of acetylation of histone H4 at K16 at 50 uM after 24 hrs by Western blotting; assay type: cell-based; in short: as §4
U-937 [20] = assay: Inhibition of histone acetyltransferase in human U937 cells assessed as inhibition of acetylation of histone H4 at K8 at 50 uM after 24 hrs by Western blotting; assay type: cell-based; in short: as §4
Albumin = Albumin (Bos taurus, UniProt P02769); assay: Binding affinity to bovine serum albumin by surface plasmon resonance assay; conditions: cattle
[21] = target: Histone acetyltransferase p300 (Homo sapiens) (UniProt Q09472); assay: Binding affinity to immobilized His6-tagged human full-length KAT3B expressed in Sf9 cells by surface plasmon resonance assay
[22] = target: Histone acetyltransferase p300 (Homo sapiens) (UniProt Q09472); assay: Binding affinity to His6-tagged immobilized human KAT3B catalytic domain expressed in Sf9 cells by surface plasmon resonance assay
MCF7 [23] = assay: Inhibition of histone acetyltransferase in human MCF7 cells assessed as increase of alpha-tubulin acetylation level at 15 and 30 uM after 15 mins by Western blotting
[24] = target: Histone acetyltransferase KAT2B (Homo sapiens) (UniProt Q92831); assay: Inhibition of human recombinant KAT2B using histone H4 peptide as substrate at 50 uM after 2 hrs; in short: as §1
MCF7 [25] = assay: Inhibition of histone acetyltransferase in human MCF7 cells assessed as increase of alpha-tubulin acetylation level at 15 uM after 15 mins by Western blotting; assay type: cell-based
In short: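 MCF-7 cells grown in D-MEM at 200,000 cells/mL, 37 °C, 5% CO2, treated at 15 and 30 µM. Lysis in 50 mM Tris–HCl pH 7.4, 150 mM NaCl, 1% NP40, NaF, PMSF and protease inhibitors, 15 min at 4 °C. Bradford quantitation. Western blot with anti-acetyl-α-tubulin (1:1000), ERK1 as loading control.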

Sequence of CREB-binding protein (Homo sapiens) (Q92793 2-2442 limits assumed): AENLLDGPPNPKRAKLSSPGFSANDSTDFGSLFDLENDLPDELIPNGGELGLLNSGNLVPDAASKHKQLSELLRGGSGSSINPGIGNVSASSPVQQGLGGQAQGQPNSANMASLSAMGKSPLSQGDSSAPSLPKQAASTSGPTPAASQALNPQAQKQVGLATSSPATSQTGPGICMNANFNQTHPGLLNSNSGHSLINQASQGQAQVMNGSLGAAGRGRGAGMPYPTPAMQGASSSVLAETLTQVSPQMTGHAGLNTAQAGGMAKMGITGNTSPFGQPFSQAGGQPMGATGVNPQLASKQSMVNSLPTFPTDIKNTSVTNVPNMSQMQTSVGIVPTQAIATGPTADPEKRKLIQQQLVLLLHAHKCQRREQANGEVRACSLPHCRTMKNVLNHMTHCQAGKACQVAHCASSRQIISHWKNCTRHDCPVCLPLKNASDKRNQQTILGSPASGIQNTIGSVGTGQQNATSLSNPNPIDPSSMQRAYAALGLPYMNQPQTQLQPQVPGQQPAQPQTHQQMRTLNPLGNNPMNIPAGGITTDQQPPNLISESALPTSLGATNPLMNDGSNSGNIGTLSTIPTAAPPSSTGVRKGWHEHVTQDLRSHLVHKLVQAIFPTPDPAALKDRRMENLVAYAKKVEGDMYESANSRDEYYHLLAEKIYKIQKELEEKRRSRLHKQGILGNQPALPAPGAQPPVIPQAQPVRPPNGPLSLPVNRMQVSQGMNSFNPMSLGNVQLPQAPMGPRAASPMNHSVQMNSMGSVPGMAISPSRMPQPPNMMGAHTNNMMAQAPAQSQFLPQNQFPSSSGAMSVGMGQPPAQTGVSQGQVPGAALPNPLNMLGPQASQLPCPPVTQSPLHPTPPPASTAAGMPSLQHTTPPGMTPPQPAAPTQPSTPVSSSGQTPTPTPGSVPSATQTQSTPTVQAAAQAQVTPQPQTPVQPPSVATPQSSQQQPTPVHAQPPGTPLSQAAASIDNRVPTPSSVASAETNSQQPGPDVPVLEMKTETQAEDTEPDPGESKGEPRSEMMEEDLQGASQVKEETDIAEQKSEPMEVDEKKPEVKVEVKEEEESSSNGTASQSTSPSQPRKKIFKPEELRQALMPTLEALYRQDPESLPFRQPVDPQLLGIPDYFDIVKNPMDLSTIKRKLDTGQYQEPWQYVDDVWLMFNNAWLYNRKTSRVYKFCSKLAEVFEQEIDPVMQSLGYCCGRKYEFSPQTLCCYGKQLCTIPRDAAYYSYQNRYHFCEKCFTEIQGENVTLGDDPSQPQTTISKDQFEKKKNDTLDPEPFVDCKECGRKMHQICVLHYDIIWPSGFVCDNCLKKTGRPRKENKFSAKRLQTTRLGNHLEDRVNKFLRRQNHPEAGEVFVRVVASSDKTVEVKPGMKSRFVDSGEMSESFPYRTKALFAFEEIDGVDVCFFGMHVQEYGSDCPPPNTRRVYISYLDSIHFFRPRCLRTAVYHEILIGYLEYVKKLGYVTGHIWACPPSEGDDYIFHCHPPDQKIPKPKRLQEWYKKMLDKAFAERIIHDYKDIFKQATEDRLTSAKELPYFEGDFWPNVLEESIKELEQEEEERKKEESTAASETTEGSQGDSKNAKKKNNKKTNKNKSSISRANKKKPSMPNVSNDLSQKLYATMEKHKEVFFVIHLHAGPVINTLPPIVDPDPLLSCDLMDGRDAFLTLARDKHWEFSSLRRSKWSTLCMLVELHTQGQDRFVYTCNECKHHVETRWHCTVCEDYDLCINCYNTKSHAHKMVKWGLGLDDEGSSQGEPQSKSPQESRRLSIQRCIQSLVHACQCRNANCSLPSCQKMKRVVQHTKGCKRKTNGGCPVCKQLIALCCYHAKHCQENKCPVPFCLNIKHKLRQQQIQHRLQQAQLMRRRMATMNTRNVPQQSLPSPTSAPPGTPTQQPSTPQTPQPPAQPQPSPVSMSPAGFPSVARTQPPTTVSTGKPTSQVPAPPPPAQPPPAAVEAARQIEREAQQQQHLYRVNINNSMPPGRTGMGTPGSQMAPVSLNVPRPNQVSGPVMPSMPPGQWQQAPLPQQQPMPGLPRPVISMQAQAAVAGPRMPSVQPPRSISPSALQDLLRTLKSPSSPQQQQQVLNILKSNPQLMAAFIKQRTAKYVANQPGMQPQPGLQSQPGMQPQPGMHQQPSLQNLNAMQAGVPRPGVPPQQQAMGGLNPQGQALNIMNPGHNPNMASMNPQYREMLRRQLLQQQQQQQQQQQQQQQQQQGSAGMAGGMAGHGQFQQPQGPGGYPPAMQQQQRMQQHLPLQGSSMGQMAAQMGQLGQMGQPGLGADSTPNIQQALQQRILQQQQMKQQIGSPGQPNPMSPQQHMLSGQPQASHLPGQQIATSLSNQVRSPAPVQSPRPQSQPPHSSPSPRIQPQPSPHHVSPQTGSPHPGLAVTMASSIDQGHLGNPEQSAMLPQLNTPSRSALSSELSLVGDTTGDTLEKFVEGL
Sequence of Histone acetyltransferase KAT2B (Homo sapiens) (Q92831 whole entry, looked up, the tested form may be a part): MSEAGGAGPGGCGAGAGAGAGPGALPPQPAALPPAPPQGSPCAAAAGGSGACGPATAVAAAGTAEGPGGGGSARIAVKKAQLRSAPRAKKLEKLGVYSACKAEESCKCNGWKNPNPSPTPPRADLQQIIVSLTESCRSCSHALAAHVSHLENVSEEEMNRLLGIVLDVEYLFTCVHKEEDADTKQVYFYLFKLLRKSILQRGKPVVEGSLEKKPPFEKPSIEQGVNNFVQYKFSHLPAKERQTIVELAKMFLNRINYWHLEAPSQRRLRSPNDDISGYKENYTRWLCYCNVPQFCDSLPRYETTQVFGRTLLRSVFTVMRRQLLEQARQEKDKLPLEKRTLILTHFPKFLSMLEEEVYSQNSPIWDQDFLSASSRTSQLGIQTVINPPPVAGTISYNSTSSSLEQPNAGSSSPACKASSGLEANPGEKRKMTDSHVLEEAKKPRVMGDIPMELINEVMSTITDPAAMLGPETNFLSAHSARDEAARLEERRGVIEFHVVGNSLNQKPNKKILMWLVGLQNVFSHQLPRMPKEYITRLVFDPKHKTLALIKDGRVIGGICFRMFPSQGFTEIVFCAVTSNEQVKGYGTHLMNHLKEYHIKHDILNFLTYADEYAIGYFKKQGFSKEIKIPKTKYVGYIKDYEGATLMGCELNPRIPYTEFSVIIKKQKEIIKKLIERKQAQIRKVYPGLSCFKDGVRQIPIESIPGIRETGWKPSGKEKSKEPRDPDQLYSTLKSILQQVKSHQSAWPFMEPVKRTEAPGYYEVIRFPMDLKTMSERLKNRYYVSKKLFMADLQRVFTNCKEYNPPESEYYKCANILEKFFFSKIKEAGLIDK
Sequence of Albumin (P02769 whole entry): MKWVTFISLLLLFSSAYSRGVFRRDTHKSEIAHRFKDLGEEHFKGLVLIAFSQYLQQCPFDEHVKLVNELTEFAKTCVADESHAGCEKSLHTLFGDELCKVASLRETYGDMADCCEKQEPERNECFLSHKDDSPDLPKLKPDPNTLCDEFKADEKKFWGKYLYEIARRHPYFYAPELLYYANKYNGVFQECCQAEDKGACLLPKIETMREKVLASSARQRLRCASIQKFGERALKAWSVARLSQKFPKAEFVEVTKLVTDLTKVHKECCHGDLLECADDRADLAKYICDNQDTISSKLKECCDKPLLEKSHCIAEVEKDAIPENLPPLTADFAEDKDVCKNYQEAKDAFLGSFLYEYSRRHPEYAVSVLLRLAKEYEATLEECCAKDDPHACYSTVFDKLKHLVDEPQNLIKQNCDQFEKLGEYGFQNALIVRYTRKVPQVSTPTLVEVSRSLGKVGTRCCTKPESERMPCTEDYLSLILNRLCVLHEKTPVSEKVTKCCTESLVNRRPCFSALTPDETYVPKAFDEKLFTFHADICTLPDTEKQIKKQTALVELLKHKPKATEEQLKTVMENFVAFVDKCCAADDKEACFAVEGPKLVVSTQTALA

inhibition [1]: Active | Activity [2]: Active
SMILES: CCCCCCCCCCCCCNC=C(C(=O)OCC)C(=O)OCC
inhibition (MCF7 [3]): Dose-dependent effect | Activity (U-937 [4]): inactive | Activity (U-937 [5]): inactive | Activity (U-937 [6]): inactive

inhibition [1]: 79% | Activity [2]: Active | inhibition [8]: inactive | IC50 (U-937 [11]): 44.9 µM | Activity (Albumin): Not Active | Activity [21]: Dose-dependent effect | Activity [22]: Dose-dependent effect
SMILES: CCCCCCCCCCCCCCC=C(C(=O)OCC)C(=O)OCC
inhibition (U-937 [7]): Active | Activity (U-937 [9]): Active | Activity (U-937 [10]): 94.4% | Activity (U-937 [6]): inactive | inhibition (U-937 [12]): Active | inhibition (U-937 [13]): Active | inhibition (U-937 [14]): Active | inhibition (U-937 [15]): inactive | inhibition (U-937 [16]): inactive | inhibition (U-937 [17]): inactive | inhibition (U-937 [18]): inactive | inhibition (U-937 [19]): inactive | inhibition (U-937 [20]): inactive | inhibition (MCF7 [23]): inactive

inhibition [1]: Active | inhibition [24]: Active
SMILES: CCCCCCCCCCCCCCCC(O)=C(C(=O)OCC)C(=O)OCC
inhibition (MCF7 [25]): Active | Activity (U-937 [4]): inactive | Activity (U-937 [5]): inactive | Activity (U-937 [6]): inactive
